In ChEMBL document CHEMBL4477160, “Methylbenzene-Containing Polyketides from a Streptomyces that Spontaneously Acquired Rifampicin Resistance: Structural Elucidation and Biosynthesis” (J Nat Prod, 2016):
Active and inactive are the calls of the source.

How the values were obtained:
Staphylococcus aureus = assay: Antimicrobial activity against Staphylococcus aureus assessed as decrease in cell viability at 1.56 to 100 uM after 24 hrs; format: functional, organism-based
Method in brief: (§1)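 Compounds in DMSO dispensed at a range of concentrations into 384-well plates. Each test strain was grown to OD620 ~0.5, diluted 2000-fold in LB medium and added to the wells. Plates were incubated 24 h at 37 °C. Viability was read as absorbance at 620 nm.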

Jurkat = assay: Cytotoxicity against human Jurkat cells assessed as decrease in cell viability at 0.01 to 100 uM after 72 hrs by WST-8 assay; format: functional, cell-based
Micrococcus luteus = assay: Antimicrobial activity against Micrococcus luteus assessed as decrease in cell viability at 1.56 to 100 uM after 24 hrs; format: functional, organism-based; method in brief: as §1
Homo sapiens = species: Homo sapiens; assay: Cytotoxicity against human ACC-MESO1 cells assessed as decrease in cell viability at 0.01 to 100 uM after 72 hrs by WST-8 assay; format: functional, cell-based
SK-OV-3 = assay: Cytotoxicity against human SKOV3 cells assessed as decrease in cell viability at 0.01 to 100 uM after 72 hrs by WST-8 assay; format: functional, cell-based
Bacillus subtilis = assay: Antimicrobial activity against Bacillus subtilis assessed as decrease in cell viability at 1.56 to 100 uM after 24 hrs; format: functional, organism-based; method in brief: as §1
Escherichia coli = assay: Antimicrobial activity against Escherichia coli assessed as decrease in cell viability at 1.56 to 100 uM after 24 hrs; format: functional, organism-based; method in brief: as §1

Measured: Activity

Cc1ccccc1/C=C/CCC(=O)NC1=C(O)CCC1=O
inactive: Staphylococcus aureus | Jurkat | Micrococcus luteus | Homo sapiens | SK-OV-3 | Bacillus subtilis | Escherichia coli

Cc1ccccc1/C=C/C=C/C=C/C=C/C(=O)NC1=C(O)CCC1=O
inactive: Staphylococcus aureus | Jurkat | Micrococcus luteus | Homo sapiens | SK-OV-3 | Bacillus subtilis | Escherichia coli
